Laboratory results reported in ChEMBL document CHEMBL5136984, “Synthesis and antiproliferative activity of 6BrCaQ-TPP conjugates for targeting the mitochondrial heat shock protein TRAP1” (Eur J Med Chem, 2022).
Calls of active or inactive are those of the source. The rule behind the calls is not given here.

Legend:
MDA-MB-231 [1] = experiment: Cytotoxicity against human MDA-MB-231 cells assessed as cell growth inhibition incubated for 72 hrs by Celltiter Glo assay; assay type: functional, cell-based; details: for GI50: MDA-MB-231, time 72 hrs; for IC50: MDA-MB-231, 72 h
In short: (§1)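 MDA-MB-231 cells exposed for 72 h; survival quantified by CellTiter Glo luminescence. GI50 = 50% growth inhibition; TGI = concentration at which final cell number equals the starting number; LC50 and IC50 also derived from the same curves.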

MDA-MB-231 [2] = experiment: Cytotoxicity against human MDA-MB-231 cells assessed as induction of cell death incubated for 72 hrs by Celltiter Glo assay; assay type: functional; details: read-out: LC50 (the source's name)
In short: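 MDA-MB-231 cells were exposed to compounds for 72 h, and survival was quantified by CellTiter-Glo luminescence. From the curves, GI50 (50% growth inhibition), TGI (cell number equal to that at start), LC50 (end cell number 50% of start) and IC50 (50% inhibition of cell activity) were derived.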

MDA-MB-231 [3] = experiment: Cytotoxicity against human MDA-MB-231 cells assessed as concentration required for complete tumor growth inhibition incubated for 72 hrs by Celltiter Glo assay; assay type: functional; in short: as §1
HCT-116 [4] = experiment: Cytotoxicity against human HCT-116 cells assessed as induction of cell death incubated for 72 hrs by MTT assay; assay type: functional; details: read-out: LC50 (the source's name)
In short: (§2)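 Cells were seeded at 2,500 per well and treated 24 h later for 72 h, with 4 replicates per condition and at least three independent experiments. MTT (5 mg/mL solution) was added for 2 h, then the medium was replaced by DMSO. Absorbance at 570 nm was blank-corrected using cell-free wells containing compound, and untreated cells were set as 100% metabolic activity.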

K562 = experiment: Cytotoxicity against human K562 cells assessed as induction of cell death incubated for 72 hrs by MTT assay; assay type: functional; details: read-out: LC50 (the source's name); in short: as §2
MDA-MB-231 [5] = experiment: Cytotoxicity against human MDA-MB-231 cells assessed as induction of cell death incubated for 72 hrs by MTT assay; assay type: functional; details: read-out: LC50 (the source's name); in short: as §2
HT-29 [6] = experiment: Induction of mitochondrial membrane potential depolarization in human HT-29 cells assessed as reduction in fluorescence intensity at 0.1 to 1 uM measured after 2 to 6 hrs by TMRE staining based analysis relative to control; assay type: functional; parameters: scale not given: the % may be the effect or the level left; details: dose 0.1-1 µM, time 2-6 hrs
In short: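 HT-29 cells (2,500/well) seeded the day before, exposed 2, 3 or 6 h at 0.1, 0.5 and 1 µM. CCCP 50 µM for 20 min served as depolarization control. TMRE added at 200 nM final for 20 min at 37 °C, fluorescence read by microplate, relative to untreated cells. 3–8 replicate wells per condition.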

PC-3 = experiment: Cytotoxicity against human PC-3 cells assessed as induction of cell death incubated for 72 hrs by MTS assay; assay type: functional; details: read-out: LC50 (the source's name)
HT-29 [7] = experiment: Cytotoxicity against human HT-29 cells assessed as inhibition of cell growth incubated for 72 hrs by MTT assay; assay type: functional, cell-based; details: HT-29, 72 h
In short: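 HT-29 cells (McCoy medium, 10% FBS, 2 mM glutamine) seeded at 2,500/well, treated 24 h later for 72 h. MTT (5 mg/mL solution) 2 h, formazan dissolved in DMSO, A570 corrected for cell-free blanks with compound. Untreated wells set as 100%. Quadruplicates, at least three independent experiments.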

HCT-116 [8] = experiment: Cytotoxicity against human HCT-116 cells assessed as cell viability at 1 uM incubated for 72 hrs by MTT assay relative to control; assay type: functional; details: read-out: Activity
In short: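 MTT read-out after 72 h exposure; 2,500 cells/well seeded and treated 24 h later. MTT solution (5 mg/mL) added for 2 h, medium replaced by DMSO, absorbance at 570 nm corrected for cell-free blanks with compound. Untreated cells taken as 100% metabolic activity. Quadruplicate wells, experiment repeated at least three times.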

[9] = Drug localization in vesicle of human A549 cells at 2 uM measured after 4 hrs by MitoTracker Deep Red based confocal microscopic analysis; details: a549, 4 h
HT-29 [10] = experiment: Cytotoxicity against human HT-29 cells assessed as dead cells at 0.1 to 2 uM incubated for 72 hrs by trypan blue staining based optical microscopic analysis relative to control; assay type: functional; details: dose 0.1-2 µM
In short: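 HT-29 cells were grown in McCoy medium with 10% FBS and 2 mM L-glutamine at 37 °C under 5% CO2, seeded at 30,000 per well and treated 24 h later for 72 h. Cells were PBS-washed, trypsinized, mixed 1:1 with trypan blue, and viable and dead cells were counted by light microscopy. Each condition was run three times.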

HT-29 [11] = experiment: Cytotoxicity against human HT-29 cells assessed as reduction in viable cells incubated for 72 hrs by trypan blue staining based optical microscopic analysis relative to control; assay type: functional, cell-based; details: HT-29, 72 h
In short: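 HT-29 cells seeded at 30,000/well, treated 24 h later for 72 h. Cells washed with PBS, trypsinized, resuspended in medium and mixed 1:1 with trypan blue. Viable and dead cells counted by optical microscopy on a counting slide. Each condition analysed 3 times.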

HT-29 [12] = experiment: Cytotoxicity against human HT-29 cells assessed as cell mortality at 0.1 to 1 uM incubated for 2 to 6 hrs by MTT assay; assay type: toxicity, cell-based; details: ht-29, 1 µM, dose lower 0.1 µM, time lower 2 hrs, dose upper 1 µM, time upper 6 hrs
HT-29 [13] = experiment: Downregulation of SDHA protein expression in human HT-29 cells incubated for 24 hrs by Western blot analysis; assay type: functional, cell-based; details: dose 0.1-1 µM, DDE = dose-dependent effect
In short: (§3)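 HT-29 cells exposed 24 h at 0.1, 0.5 and 1 µM; RIPA lysates, 30 µg protein on 4–15% stain-free SDS-PAGE, PVDF transfer. Anti-SDH-A (mouse, 1:500) or anti-SDH-B (rabbit, 1:250) overnight at 4 °C, HRP secondary, ECL. Densitometry normalized to stain-free total protein; duplicate blots.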

HT-29 [14] = experiment: Downregulation of SDHB protein expression in human HT-29 cells incubated for 24 hrs by Western blot analysis; assay type: functional, cell-based; details: dose 0.1-1 µM, DDE = dose-dependent effect; in short: as §3
HT-29 [15] = experiment: Downregulation of HSP27 protein expression in human HT-29 cells at 0.1 to 0.5 uM incubated for 24 hrs by Western blot analysis; assay type: functional, cell-based; details: dose 0.1-0.5 µM
In short: (§4)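 HT-29 cells treated 24 h, lysed in RIPA with protease inhibitors 30 min on ice. 30 µg protein denatured at 95 °C with β-mercaptoethanol, run on 4–15% stain-free gels, transferred to PVDF. Blocked in 5% milk/TBS-Tween, primary antibody overnight at 4 °C, HRP secondary 1 h, ECL detection. Signals normalized to stain-free total protein. Blots in duplicate.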

HT-29 [16] = experiment: Downregulation of HSP70 protein expression in human HT-29 cells at 0.1 to 0.5 uM incubated for 24 hrs by Western blot analysis; assay type: functional, cell-based; details: dose 0.1-0.5 µM; in short: as §4
[17] = target: T1, Heat shock factor protein 1 (Homo sapiens) (UniProt Q00613); experiment: Induction of HSF-1 degradation in human HT-29 cells at 0.5 uM incubated for 24 hrs by Western blot analysis; assay type: cell-based; in short: as §4
T1 sequence (whole entry): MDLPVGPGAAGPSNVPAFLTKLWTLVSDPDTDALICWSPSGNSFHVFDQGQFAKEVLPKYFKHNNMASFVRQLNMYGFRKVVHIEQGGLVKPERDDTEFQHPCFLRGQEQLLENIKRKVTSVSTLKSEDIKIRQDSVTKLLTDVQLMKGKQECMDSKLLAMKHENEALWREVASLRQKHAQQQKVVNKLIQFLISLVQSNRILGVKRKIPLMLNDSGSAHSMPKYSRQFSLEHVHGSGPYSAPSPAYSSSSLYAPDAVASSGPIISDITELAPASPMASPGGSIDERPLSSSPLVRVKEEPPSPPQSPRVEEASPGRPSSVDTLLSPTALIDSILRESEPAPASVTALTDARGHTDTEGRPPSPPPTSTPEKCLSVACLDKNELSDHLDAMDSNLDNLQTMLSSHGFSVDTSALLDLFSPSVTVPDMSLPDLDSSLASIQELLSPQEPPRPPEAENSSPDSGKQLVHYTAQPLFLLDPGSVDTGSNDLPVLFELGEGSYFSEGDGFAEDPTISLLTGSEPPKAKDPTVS

Structure (SMILES) | GI50 (MDA-MB-231 [1]) | CC50 (MDA-MB-231 [2]) | EC (MDA-MB-231 [3]) | IC50 (MDA-MB-231 [1]) | other results
COc1ccc(C(=O)Nc2cc3cc(Br)ccc3n(C)c2=O)cc1 | 60 nM | 380 nM | 0.16 µM |  | CC50 (HCT-116 [4]): 7000 nM; CC50 (K562): 48000 nM; CC50 (MDA-MB-231 [5]): 2000 nM; Activity (HT-29 [6]): -30%; CC50 (PC-3): 10000 nM; IC50 (HT-29 [7]): > 20000 nM
Cn1c(=O)c(NC(=O)c2ccc(OCCCCCCCCCCBr)cc2)cc2cc(Br)ccc21 |  |  |  | 7000 nM | 
OCCCCCCCCCC[P+](c1ccccc1)(c1ccccc1)c1ccccc1.[Br-] |  |  |  |  | Activity (HT-29 [6]): <=35%
Cn1c(=O)c(NC(=O)c2ccc(OCCCCCCCCCCOc3ccc(N(c4ccc(/C=C/c5cc[n+](C)cc5)cc4)c4ccc(/C=C/c5cc[n+](C)cc5)cc4)cc3)cc2)cc2cc(Br)ccc21.[I-].[I-] |  |  |  |  | viability at 1 µM (HCT-116 [8]): 95%; Drug uptake [9]: Active
Cn1c(=O)c(NC(=O)c2ccc(OCCCCCCCCCC[P+](c3ccccc3)(c3ccccc3)c3ccccc3)cc2)cc2ccccc21.[Br-] | 26 nM | 310 nM | 0.092 µM | 49 nM | 
Cn1c(=O)c(NC(=O)c2ccc(OCCCCCCCCCCCC[P+](c3ccccc3)(c3ccccc3)c3ccccc3)cc2)cc2cc(Br)ccc21.[Br-] | 11000 nM | 17900 nM | 15.2 µM |  | 
Cn1c(=O)c(NC(=O)c2ccc(O)cc2)cc2cc(Br)ccc21 | 5790 nM | 17600 nM | 10.97 µM | 7150 nM | 
Cn1c(=O)c(NC(=O)c2ccc(OCCCCCCC[P+](c3ccccc3)(c3ccccc3)c3ccccc3)cc2)cc2cc(Br)ccc21.[Br-] | 65 nM | 490 nM | 0.18 µM | 82 nM | 
Cn1c(=O)c(NC(=O)c2ccc(OCCCCCCCCCC[P+](c3ccccc3)(c3ccccc3)c3ccccc3)cc2)cc2cc(Br)ccc21.[Br-] | 8 nM | 180 nM | 0.037 µM | 8 nM | CC50 (HCT-116 [4]): 36 nM; CC50 (K562): 107 nM; CC50 (MDA-MB-231 [5]): 180 nM; Activity (HT-29 [6]): <=68%; CC50 (PC-3): 300 nM; IC50 (HT-29 [7]): < 100 nM; Activity (HT-29 [10]): <10%; IC50 (HT-29 [11]): < 100 nM; Activity (HT-29 [12]): Non-Toxic; viability at 1 µM (HCT-116 [8]): 11%; Activity (HT-29 [13]): Dde; Activity (HT-29 [14]): Dde; Activity (HT-29 [15]): Active; Activity (HT-29 [16]): Active; Activity [17]: Active
Cn1c(=O)c(NC(=O)c2ccc(OCCCC[P+](c3ccccc3)(c3ccccc3)c3ccccc3)cc2)cc2cc(Br)ccc21.[Br-] | 76 nM | 110 nM | 0.091 µM | 82 nM | 
Cn1c(=O)c(NC(=O)c2ccc(OCCCCC[P+](c3ccccc3)(c3ccccc3)c3ccccc3)cc2)cc2cc(Br)ccc21.[Br-] | 83 nM | 100 nM | 0.093 µM | 87 nM | 
Cn1c(=O)c(NC(=O)c2ccc(OCCC[P+](c3ccccc3)(c3ccccc3)c3ccccc3)cc2)cc2cc(Br)ccc21.[Br-] | 60 nM | 380 nM | 0.16 µM |  | 
